Test results reported in ChEMBL document CHEMBL2040794, “Synthesis and structure-activity analysis of new phosphonium salts with potent activity against African trypanosomes” (J Med Chem, 2012).

Columns and labels:
[1] = system: Trypanosoma brucei brucei; experiment: Antitrypanosomal activity against diminazene aceturate-resistant TbAT1 gene-deficient Trypanosoma brucei brucei AT1-KO after 3 days by alamar blue assay; format: functional, organism-based
Procedure, shortened: (§1)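 Bloodstream-form T. b. brucei (wild-type s427; TbAT1-KO, made from s427 by TbAT1 deletion; B48, selected from TbAT1-KO in vitro on pentamidine, lacking functional HAPT1). Cells were exposed to compound for 48 h, then resazurin (Alamar blue) was added for a further 24 h. A single fluorescence reading gave EC50.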

[2] = Selectivity index, ratio of EC50 for human HEK cells to EC50 for wild type Trypanosoma brucei brucei Lister 427; format: toxicity, cell-based, HEK293; conditions: for selectivity ratio: HEK cells, read-out: Ratio EC50
Procedure, shortened: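 Ratio of EC₅₀ in HEK cells to EC₅₀ in wild-type T. b. brucei s427, both from resazurin assays.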

[3] = system: Trypanosoma brucei brucei; experiment: Antitrypanosomal activity against diminazene-, pentamidine-, and melaminophenyl arsenical-resistant HAPT1-deficient Trypanosoma brucei brucei B48 after 3 days by alamar blue assay; format: functional, organism-based; procedure, shortened: as §1
L6 = experiment: Cytotoxicity against rat L6 cells after 72 hrs by alamar blue assay; format: cell-based
[4] = system: Trypanosoma brucei brucei; experiment: Antitrypanosomal activity against wild type Trypanosoma brucei brucei Lister 427 after 3 days by alamar blue assay; format: functional, organism-based; procedure, shortened: as §1
[5] = system: Trypanosoma brucei rhodesiense; experiment: Antitrypanosomal activity against Trypanosoma brucei rhodesiense STIB900 infected in rat L6 cells after 72 hrs by alamar blue assay; format: functional, organism-based
[6] = system: Trypanosoma brucei brucei; experiment: Resistance factor, ratio of EC50 for diminazene-, pentamidine-, and melaminophenyl arsenical-resistant HAPT1-deficient Trypanosoma brucei brucei B48 to EC50 for wild type Trypanosoma brucei brucei Lister 427; format: functional
Procedure, shortened: (§2)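 Resistance factor is the EC50 in the resistant line (TbAT1-KO or B48) divided by the EC50 in wild-type s427. […] Resistant and wild-type EC50s were compared by Student t-test.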

[7] = system: Trypanosoma brucei brucei; experiment: Resistance factor, ratio of EC50 for diminazene aceturate-resistant TbAT1 gene-deficient Trypanosoma brucei brucei AT1-KO to EC50 for wild type Trypanosoma brucei brucei Lister 427; format: functional; procedure, shortened: as §2
[8] = Cytotoxicity against human HEK cells after 3 days by alamar blue assay; format: cell-based, HEK293
Procedure, shortened: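 Human embryonic kidney cells tested by resazurin (Alamar blue) assay: 48 h with compound, then 24 h more after dye addition, single reading; EC₅₀ derived.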

[9] = Selectivity index, ratio of EC50 for rat L6 cells to EC50 for Trypanosoma brucei rhodesiense STIB900; format: toxicity, cell-based; conditions: for selectivity ratio: L6 cells, read-out: Ratio EC50; for Ratio EC50: l6
Procedure, shortened: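 Ratio of EC₅₀ in L6 cells to EC₅₀ against T. b. rhodesiense STIB900, both from Alamar blue assays.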

[10] = Trypanosoma brucei, AT1-KO, 72 h
[11] = Trypanosoma brucei, Lister 427, 72 h
[12] = Trypanosoma brucei, STIB900, 72 h

Structure (SMILES)	EC50 [1, 10] [µM]	selectivity ratio [2]	EC50 ([3]; Trypanosoma brucei, B48, 72 h) [µM]	EC50 (L6; Rattus norvegicus, L6, 72 h) [µM]	EC50 [4, 11] [µM]	EC50 [5, 12] [µM]	Ratio EC50 [6]	Ratio EC50 [7]	EC50 ([8]; Homo sapiens, HEK293, 72 h) [µM]	selectivity ratio [9]	EC50 [1] [µM]	Ratio EC50 ([2]; hek293)	EC50 [3] [µM]	EC50 (L6; l6) [µM]	EC50 [4] [µM]	EC50 [5] [µM]	EC50 ([8]; hek293) [µM]	Ratio EC50 [9]
[Br-].[Br-].c1ccc2c([P+](Cc3ccc(Cc4ccc(C[P+](c5cccc6ccccc56)(c5cccc6ccccc56)c5cccc6ccccc56)cc4)cc3)(c3cccc4ccccc34)c3cccc4ccccc34)cccc2c1	0.17	1210	0.14	3.43	0.14	0.299	1	1.3	163	12	–	–	–	–	–	–	–	–
Cc1cccc([P+](Cc2ccc(Oc3ccccc3)cc2)(c2cccc(C)c2)c2cccc(C)c2)c1.[Br-]	0.021	876	0.017	0.87	0.028	0.014	0.6	0.8	24.5	62	–	–	–	–	–	–	–	–
CC(C)[P+](Cc1ccc(Cc2ccc(C[P+](c3ccccc3)(c3ccccc3)C(C)C)cc2)cc1)(c1ccccc1)c1ccccc1.[Br-].[Br-]	0.4	> 680	0.43	3.44	0.44	0.534	1	0.9	> 300	6.4	–	–	–	–	–	–	–	–
COc1ccc([P+](Cc2ccc(C(=O)c3ccc(C[P+](c4ccc(OC)cc4)(c4ccc(OC)cc4)c4ccc(OC)cc4)cc3)cc2)(c2ccc(OC)cc2)c2ccc(OC)cc2)cc1.[Br-].[Br-]	0.52	529	0.23	11.8	0.32	0.29	0.7	1.6	172	40	–	–	–	–	–	–	–	–
CC(C)C[P+](Cc1ccc(Cc2ccc(C[P+](CC(C)C)(CC(C)C)CC(C)C)cc2)cc1)(CC(C)C)CC(C)C.[Br-].[Br-]	0.88	> 429	0.88	45.9	0.7	0.326	1.3	1.3	> 300	141	–	–	–	–	–	–	–	–
CCCCCC[P+](CCCCCC)(CCCCCC)Cc1ccc(C(=O)c2ccccc2)cc1.[Br-]	0.008	1200	0.022	1.61	0.011	0.103	1.9	0.7	13.4	15	–	–	–	–	–	–	–	–
Cc1ccc([P+](Cc2ccc(CCCc3ccc(C[P+](c4ccc(C)cc4)(c4ccc(C)cc4)c4ccc(C)cc4)cc3)cc2)(c2ccc(C)cc2)c2ccc(C)cc2)cc1.[Cl-].[Cl-]	–	–	–	–	–	–	0.6	0.7	–	–	0.066	127	0.062	1.72	0.1	0.063	12.7	27.3
O=C(c1ccc(C[P+](c2cccc3ccccc23)(c2cccc3ccccc23)c2cccc3ccccc23)cc1)c1ccc(C[P+](c2cccc3ccccc23)(c2cccc3ccccc23)c2cccc3ccccc23)cc1.[Br-].[Br-]	0.339	502	0.18	4.9	0.18	0.4	1	1.8	92	12	–	–	–	–	–	–	–	–
Cc1ccc([P+](Cc2ccc(CCc3ccc(C[P+](c4ccc(C)cc4)(c4ccc(C)cc4)c4ccc(C)cc4)cc3)cc2)(c2ccc(C)cc2)c2ccc(C)cc2)cc1.[Br-].[Br-]	–	213	–	–	–	0.084	1	1	32.4	–	0.15	–	0.15	0.656	0.15	–	–	7.8
Cc1cccc([P+](Cc2ccc(Oc3ccc(C[P+](c4cccc(C)c4)(c4cccc(C)c4)c4cccc(C)c4)cc3)cc2)(c2cccc(C)c2)c2cccc(C)c2)c1.[Br-].[Br-]	0.043	792	0.088	0.942	0.057	0.488	1.5	0.7	45.4	1.9	–	–	–	–	–	–	–	–
Cc1ccc([P+](Cc2ccc(C(=O)c3ccccc3)cc2)(c2ccccc2)c2ccccc2)cc1.[Br-]	0.15	504	0.1	7.72	0.15	0.267	0.7	1	76.8	29	–	–	–	–	–	–	–	–
COc1ccccc1[P+](Cc1ccc(C(=O)c2ccc(C[P+](c3ccccc3)(c3ccccc3OC)c3ccccc3OC)cc2)cc1)(c1ccccc1)c1ccccc1OC.[Br-].[Br-]	0.32	438	0.19	6.4	0.24	0.23	0.8	1.3	107	28	–	–	–	–	–	–	–	–
Cc1ccc([P+](Cc2ccc(Oc3ccccc3)cc2)(c2ccc(C)cc2)c2ccc(C)cc2)cc1.[Br-]	0.013	1140	0.01	0.263	0.015	0.002	0.7	0.8	17.6	131	–	–	–	–	–	–	–	–
C[P+](Cc1ccc(C(=O)c2ccc(C[P+](C)(c3ccccc3)c3ccccc3)cc2)cc1)(c1ccccc1)c1ccccc1.[Br-].[Br-]	2.08	> 200	2.05	116	1.53	0.656	1.3	1.4	> 300	177	–	–	–	–	–	–	–	–
O=C(c1ccc(C[P+](c2cccs2)(c2cccs2)c2cccs2)cc1)c1ccc(C[P+](c2cccs2)(c2cccs2)c2cccs2)cc1.[Br-].[Br-]	0.52	785	0.33	16.6	0.33	0.29	1	1.6	260	58	–	–	–	–	–	–	–	–
